Source: ChEMBL document CHEMBL1122346, “Antihypertensive activity of 6-arylpyrido[2,3-d]pyrimidin-7-amine derivatives. 2. 7-Acyl amide analogues” (J Med Chem, 1983)
≈ marks a conversion by molar mass, not a printed value. Where “and” joins values, the source holds several entries; their conditions need not be identical. Identical values can stand only once.

What was measured:
[1] = tested on: Rattus norvegicus; assay: Antihypertensive activity rating in conscious SHR after 2 hr post dose at 50 mg/kg (po); Range 20-30%; type: functional
[2] = species: Rattus norvegicus; assay: Maximum percent decrease in blood pressure in SHR ( hour post dose in parentheses); type: functional
[3] = tested on: Rattus norvegicus; assay: Antihypertensive activity rating in conscious SHR after 10 hr post dose at 50 mg/kg (po); Range 20-30%; type: functional
[4] = tested on: Rattus norvegicus; assay: Antihypertensive activity rating in conscious SHR after 18 hr post dose at 50 mg/kg (po); Range 20-30%; type: functional
[5] = tested on: Rattus norvegicus; assay: Antihypertensive activity rating in conscious SHR after 24 h post dose at 10 mg/kg (po); Range 10-20%; type: functional
[6] = tested on: Rattus norvegicus; assay: Antihypertensive activity rating in conscious SHR after 24 h post dose at 50 mg/kg (po); Range 20-30%; type: functional
[7] = tested on: Rattus norvegicus; assay: Antihypertensive activity rating in conscious SHR after 10 hr post dose at 10 mg/kg (po); 0=No significant reduction; type: functional
[8] = tested on: Rattus norvegicus; assay: Antihypertensive activity rating in conscious SHR after 2 hr post dose at 10 mg/kg (po); 0=No significant reduction; type: functional
[9] = tested on: Rattus norvegicus; assay: Antihypertensive activity rating in conscious SHR after 18 hr post dose at 50 mg/kg (po); type: functional
[10] = tested on: Rattus norvegicus; assay: Antihypertensive activity in conscious spontaneously hypertensive rats 2 hr following 50 mg/kg p.o.; No significant reduction.; type: functional; details: route oral
[11] = tested on: Rattus norvegicus; assay: Antihypertensive activity rating in conscious SHR after 2 hr post dose at 50 mg/kg (po); Range 10-20%; type: functional
[12] = tested on: Rattus norvegicus; assay: Antihypertensive activity rating in conscious SHR after 24 hr post dose at 50 mg/kg (po)v; type: functional
[13] = tested on: Rattus norvegicus; assay: Antihypertensive activity in conscious spontaneously hypertensive rats 10 hr following 50 mg/kg p.o.; Range 10-20%.; type: functional; details: route oral
[14] = Solubility, determined in 0.1 N HCl; type: physicochemical; details: read-out: S
Outline: (§1)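 Dissolved compound was quantified by UV absorption. For the pH 7 value, the acidic solution was brought to pH 7 to give the unprotonated base, the precipitate was removed, and the supernatant was assayed again by UV.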

[15] = Solubility, determined in phosphate buffer at pH 7; type: physicochemical; outline: as §1
[16] = pKa value, measured in 67% of DMF; type: physicochemical; details: 67% DMF
Outline: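 Dissociation constants were found by potentiometric titration in 67% N,N-dimethylformamide/water.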

[17] = Half-life measured in 1:1 ratio of MeOH and phosphate buffer at pH 7; 15-17; type: ADME; details: 1:1 MeOH / phosphate buffer
Outline: (§2)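 Hydrolytic stability was tested at room temperature on solutions of ca. 0.001-0.002%. Media were 0.1 N HCl (pH ~1.5), 50% MeOH/pH 7 phosphate buffer (pH ~8.0), and 50% MeOH/0.05 N aqueous NaOH (pH ~12.2). Changes in the UV spectrum were followed over 2 weeks.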

[18] = Half-life measured in 0.1 N HCl; Stable; type: ADME; details: buffer; outline: as §2
[19] = Half-life measured in 1:1 ratio of MeOH and 0.1 N NaOH; type: ADME; details: 1:1 MeOH / 0.1 N NaOH; outline: as §2
[20] = tested on: Rattus norvegicus; assay: Antihypertensive activity rating in conscious SHR after 24-72 hr post dose at 10 mg/kg (po); Range 10-20%; type: functional
[21] = tested on: Rattus norvegicus; assay: Antihypertensive activity rating in conscious SHR after 10 hr post dose at 10 mg/kg (po); Range 10-20%; type: functional
[22] = pKa value, measured in 67% DMF/water
[23] = Half-life measured in 1:1 ratio of MeOH and phosphate buffer at pH 7; Stable; type: ADME; outline: as §2
[24] = tested on: Rattus norvegicus; assay: Antihypertensive activity rating in conscious SHR after 24 hr post dose at 50 mg/kg (po); Range 10-20%; type: functional
[25] = tested on: Rattus norvegicus; assay: Antihypertensive activity rating in conscious SHR after 24 h post dose at 10 mg/kg (po); 0=No significant reduction; type: functional
[26] = tested on: Rattus norvegicus; assay: Antihypertensive activity rating in conscious SHR after 10 hr post dose at 10 mg/kg (po); Range 20-30%; type: functional
[27] = tested on: Rattus norvegicus; assay: Antihypertensive activity rating in conscious SHR after 2 hr post dose at 10 mg/kg (po); Range 10-20%; type: functional
[28] = tested on: Rattus norvegicus; assay: Antihypertensive activity rating in conscious SHR after 10 h post dose at 10 mg/kg (po); 0=No significant reduction; type: functional
[29] = tested on: Rattus norvegicus; assay: Antihypertensive activity rating in conscious SHR after 24 hr post dose at 10 mg/kg (po); 0=no significant reduction; type: functional
[30] = tested on: Rattus norvegicus; assay: Antihypertensive activity rating in conscious SHR after 10 hr post dose at 50 mg/kg (po); type: functional
[31] = tested on: Rattus norvegicus; assay: Antihypertensive activity rating in conscious SHR after 2 hr post dose at 50 mg/kg (po); type: functional
[32] = tested on: Rattus norvegicus; assay: Antihypertensive activity in conscious spontaneously hypertensive rats 10 hr following 50 mg/kg p.o.; No significant reduction.; type: functional; details: route oral
[33] = tested on: Rattus norvegicus; assay: Antihypertensive activity rating in conscious SHR after 18 hr post dose at 50 mg/kg (po); 0=No significant reduction; type: functional
[34] = tested on: Rattus norvegicus; assay: Antihypertensive activity rating in conscious SHR after 24 hr post dose at 50 mg/kg (po); type: functional
[35] = Half-life measured in 0.1 N HCl (*-<5% change after 14 days at 25 degrees C; Stable; type: ADME; details: buffer, 336 h; outline: as §2
[36] = Half-life measured in 0.1 N HCl; type: ADME; outline: as §2
[37] = Half-life measured in 1:1 ratio of MeOH and phosphate buffer at pH 7; type: ADME; details: 1:1 MeOH / phosphate buffer; outline: as §2
[38] = tested on: Rattus norvegicus; assay: Antihypertensive activity rating in conscious SHR after 2 hr post dose at 10 mg/kg (po); Range 20-30%; type: functional
[39] = tested on: Rattus norvegicus; assay: Antihypertensive activity in conscious spontaneously hypertensive rats 24 hr following 50 mg/kg p.o.; No significant reduction.; type: functional; details: route oral
[40] = tested on: Rattus norvegicus; assay: Antihypertensive activity rating in conscious SHR after 18 hr post dose at 50 mg/kg (po); Range 10-20%; type: functional
[41] = tested on: Rattus norvegicus; assay: Antihypertensive activity rating in conscious SHR after 24 hr post dose at 50 mg/kg (po); 0=No significant reduction; type: functional

Cc1ncc2cc(-c3c(Cl)cccc3Cl)c(NC(=O)C(F)(F)F)nc2n1
Activity rating [1]: 20% | Decrease [2]: 23% | Activity rating [3]: 20% | Activity rating [4]: 20%

COCC(=O)Nc1nc2nc(C)ncc2cc1-c1c(Cl)cccc1Cl
Activity rating [1]: 20% | Activity rating [5]: 10% | Activity rating [6]: 20% | Decrease [2]: 29% | Activity rating [7]: 0% | Activity rating [3]: 20% | Activity rating [8]: 0%

CC(=O)Nc1ncc2cc(-c3c(Cl)cccc3Cl)c(NC(C)=O)nc2n1
Decrease [2]: 32% | Activity rating [3]: 20% | Activity rating [9]: >30% | Activity rating [10]: 0%

CC(=O)Nc1nc2ncncc2cc1-c1ccccc1Br
Activity rating [11]: 10% | Activity rating [12]: 0% | Decrease [2]: 19% | Activity rating [13]: 10%

Cc1ncc2cc(-c3c(Cl)cccc3Cl)c(NC(=O)c3ccco3)nc2n1
solubility [14]: 6600 µg/mL (≈ 16.5 mM) | solubility [15]: 220 µg/mL (≈ 0.551 mM) | pKa [16]: 4.3 | half-life [17]: 360 h | T1/2 [18]: Stable | half-life [19]: 4 h | Activity rating [11]: 10% | Activity rating [6]: 20% | Activity rating [20]: 10% | Decrease [2]: 27% | Activity rating [21]: 10% | Activity rating [3]: 20% | Activity rating [8]: 0% | pKa [22]: 10.7

COC(=O)Nc1nc2nc(C)ncc2cc1-c1c(Cl)cccc1Cl
solubility [14]: 14600 µg/mL (≈ 40.2 mM) | solubility [15]: 280 µg/mL (≈ 0.771 mM) | pKa [16]: 4.2 | T1/2 [23]: Stable | T1/2 [18]: Stable | half-life [19]: 6 h | Activity rating [11]: 10% | Activity rating [24]: 10% | Activity rating [20]: 10% | Decrease [2]: 29% | Activity rating [21]: 10% | pKa [22]: 11.3

Cc1ncc2cc(-c3c(Cl)cccc3Cl)c(NC(=O)CCl)nc2n1
Activity rating [25]: 0% | Decrease [2]: 24% | Activity rating [26]: 20% | Activity rating [27]: 10%

Cc1ncc2cc(-c3c(Cl)cccc3Cl)c(NC(=O)c3ccc([N+](=O)[O-])cc3)nc2n1
Activity rating [28]: 0% | Activity rating [8]: 0%

CCC(=O)Nc1nc2nc(C)ncc2cc1-c1c(Cl)cccc1Cl
Activity rating [29]: 0 | Decrease [2]: 35% | Activity rating [21]: 10% | Activity rating [30]: >30% | Activity rating [9]: >30% | Activity rating [27]: 10% | Activity rating [31]: >30%

Cc1ncc2cc(-c3c(Cl)cccc3Cl)c(NC(=O)NC(C)(C)C)nc2n1
Activity rating [32]: 0% | Activity rating [33]: 0% | Activity rating [10]: 0%

CNc1nc2nc(C)ncc2cc1-c1c(Cl)cccc1Cl
Activity rating [11]: 10% | Decrease [2]: 21% | Activity rating [13]: 10% | Activity rating [4]: 20%

Cc1ncc2cc(-c3c(Cl)cccc3Cl)c(NC=O)nc2n1
Activity rating [1]: 20% | Activity rating [5]: 10% | Decrease [2]: 33% | Activity rating [21]: 10% | Activity rating [30]: >30% | Activity rating [9]: >30% | Activity rating [27]: 10%

Cc1ncc2cc(-c3c(Cl)cccc3Cl)c(N)nc2n1
solubility [14]: 4850 µg/mL (≈ 15.9 mM) | solubility [15]: 7 µg/mL (≈ 0.0229 mM) | T1/2 [23]: Stable | Activity rating [11]: 10% | Activity rating [34]: >30% | Activity rating [20]: 10% | Decrease [2]: 32% | Activity rating [21]: 10% | Activity rating [30]: >30% | T1/2 [35]: Stable

CC(=O)Nc1nc2nc(C)ncc2cc1-c1c(Cl)cccc1Cl
solubility [14]: 34200 µg/mL (≈ 98.5 mM) | solubility [15]: 6050 µg/mL (≈ 17.4 mM) | pKa [16]: 4.1 | half-life [36]: 12.5 h | half-life [19]: < 0.0833 h | half-life [37]: 60 h | Activity rating [20]: 10% | Decrease [2]: 45% | Activity rating [26]: 20% | Activity rating [30]: >30% | Activity rating [9]: >30% | Activity rating [38]: 20% | Activity rating [31]: >30% | pKa [22]: 12.8

Cc1ncc2cc(-c3c(Cl)cccc3Cl)c(NC(=O)c3ccncc3)nc2n1
Activity rating [5]: 10% | Decrease [2]: 18% | Activity rating [21]: 10% | Activity rating [27]: 10%

Cc1ncc2cc(-c3c(Cl)cccc3Cl)c(NC(=O)c3ccoc3)nc2n1
Activity rating [5]: 10% | Decrease [2]: 28% | Activity rating [26]: 20% | Activity rating [38]: 20%

CC(=O)N(C)c1nc2nc(C)ncc2cc1-c1c(Cl)cccc1Cl
pKa [16]: 4.2 | T1/2 [23]: Stable | T1/2 [18]: Stable | half-life [19]: 1.6 h | Activity rating [39]: 0% | Activity rating [32]: 0% | Activity rating [10]: 0%

CC(=O)/N=c1/c(-c2c(Cl)cccc2Cl)cc2cnc(C)nc2n1C
pKa [16]: 2.5 | T1/2 [23]: Stable | half-life [36]: 3.4 h | half-life [19]: 8.8 h | Activity rating [11]: 10% | Activity rating [24]: 10% | Decrease [2]: 17% | Activity rating [32]: 0%

Cc1ncc2cc(-c3c(Cl)cccc3Cl)c(NC(=O)c3cccnc3)nc2n1
solubility [14]: 26600 µg/mL (≈ 64.8 mM) | solubility [15]: 2630 µg/mL (≈ 6.41 mM) | pKa [16]: 4.1 | T1/2 [18]: Stable | half-life [19]: 4 h | half-life [37]: 54 h | Activity rating [11]: 10% | Activity rating [20]: 10% | Decrease [2]: 26% | Activity rating [3]: 20% | Activity rating [27]: 10% | pKa [22]: 9.8

NNc1nncc2ccccc12 [HYDRALAZINE]
Activity rating [5]: 10% | Decrease [2]: 51% and 27% | Activity rating [26]: 20%

Cc1ncc2cc(-c3c(Cl)cccc3Cl)c(O)nc2n1
Decrease [2]: 10% | Activity rating [13]: 10% | Activity rating [40]: 10% | Activity rating [10]: 0%

CCO/C(=N\C)Nc1nc2nc(C)ncc2cc1-c1c(Cl)cccc1Cl
Activity rating [41]: 0% | Decrease [2]: 10% | Activity rating [32]: 0% | Activity rating [10]: 0%
